ChEMBL document CHEMBL1140037, “Effect of cathepsin K inhibitors on bone resorption” (J Med Chem, 2008)
Calls of active or inactive are those of the source. The rule behind the calls is not given here.

What was measured:
Cathepsin S = Cathepsin S (Homo sapiens, UniProt P25774); assay: Inhibition of human recombinant cathepsin S by fluorescence assay
How it was run: (§1)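 Recombinant human cathepsins K, L and S, inhibition read in a fluorescence assay; IC50 values reported.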

[1] = Volume of distribution at steady state in Sprague-Dawley rat at 1 mg/mL/kg, iv; format: ADME, organism-based; conditions: in vivo, read-out: Vdss
[2] = Bioavailability in Sprague-Dawley rat at 3 mg/5 mL/kg, po; format: ADME, organism-based; conditions: in vivo
[3] = Drug level in Sprague-Dawley rat bone marrow at 100 mg/kg/day, po for 11 days measured on 25 hrs after final administration; format: ADME, organism-based; design: route oral; conditions: read-out: Drug uptake
How it was run: (§2)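 Rats dosed orally with 100 mg/kg once daily for 11 days. Compound concentration in bone marrow and serum measured 25 h after the final dose on day 11. BM/serum ratio calculated from the two concentrations.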

Rattus norvegicus [4] = assay: Antibone resorptive activity in Sprague-Dawley rat assessed as inhibition of cathepsin K-mediated C-terminal telopeptidase of type 1 collagen degradation at 100 mg/kg/day, po for 11 days measured on 24 hrs after final administration by RatLaps ELISA; format: functional; design: scale not given: the % may be the effect or the level left
How it was run: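 Intact rats dosed orally with 100 mg/kg once daily for 11 days. Urine collected for 24 h after the final dose on day 11; CTx measured by RatLaps ELISA. Inhibition expressed as percentage of vehicle-treated controls.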

[5] = Drug level in Sprague-Dawley rat serum at 100 mg/kg/day, po for 11 days measured on 25 hrs after final administration; format: ADME, organism-based; design: route oral; conditions: read-out: Drug uptake; how it was run: as §2
[6] = Ratio of drug level in bone marrow to serum in po dosed Sprague-Dawley rat; format: ADME, organism-based; conditions: in vivo; how it was run: as §2
[7] = Half life in Sprague-Dawley rat at 1 mg/mL/kg, iv; format: ADME, organism-based; conditions: in vivo
Procathepsin L = Procathepsin L (Homo sapiens, UniProt P07711); assay: Inhibition of human recombinant cathepsin L by fluorescence assay; how it was run: as §1
[8] = Plasma clearance in Sprague-Dawley rat at 1 mg/mL/kg, iv; format: ADME, organism-based
Cathepsin K [9] = molecular target: T1, Cathepsin K (Rattus norvegicus, UniProt O35186); assay: Inhibition of rat recombinant cathepsin K expressed in Sf21 cells by fluorescence assay
T1 sequence (O35186 whole entry): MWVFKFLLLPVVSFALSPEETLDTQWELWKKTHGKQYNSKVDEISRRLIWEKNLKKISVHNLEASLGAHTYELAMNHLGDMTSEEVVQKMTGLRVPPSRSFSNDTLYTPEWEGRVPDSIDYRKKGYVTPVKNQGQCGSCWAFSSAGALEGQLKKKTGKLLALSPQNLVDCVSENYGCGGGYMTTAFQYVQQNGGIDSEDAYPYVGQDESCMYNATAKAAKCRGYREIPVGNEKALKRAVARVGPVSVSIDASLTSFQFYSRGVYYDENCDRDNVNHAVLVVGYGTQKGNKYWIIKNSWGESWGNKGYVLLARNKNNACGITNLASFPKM

Cathepsin K [10] = molecular target: T2, Cathepsin K (Homo sapiens, UniProt P43235); assay: Inhibition of human recombinant cathepsin K by fluorescence assay; how it was run: as §1
T2 sequence (P43235 whole entry): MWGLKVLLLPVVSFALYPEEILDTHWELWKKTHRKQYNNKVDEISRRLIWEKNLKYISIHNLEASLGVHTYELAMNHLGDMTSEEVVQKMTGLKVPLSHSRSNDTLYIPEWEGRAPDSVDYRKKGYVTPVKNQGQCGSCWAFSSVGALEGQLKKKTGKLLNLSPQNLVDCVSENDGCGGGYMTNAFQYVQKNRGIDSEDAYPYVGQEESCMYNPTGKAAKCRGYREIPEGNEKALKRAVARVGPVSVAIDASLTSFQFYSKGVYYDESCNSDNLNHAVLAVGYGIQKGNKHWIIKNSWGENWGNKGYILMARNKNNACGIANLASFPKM

[11] = (§3) Bioavailability in Sprague-Dawley rat at 10 umol/5 mL/kg, po; format: ADME, organism-based; conditions: Sprague-Dawley, in vivo, 10 umol/5 mL/kg
How it was run: (§4)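 Male Sprague-Dawley rats, cassette dosing, iv and oral. Plasma levels by LC-MS/MS. Half-life is the noncompartmental terminal elimination estimate. Clearance, steady-state volume of distribution and bioavailability derived from the profiles.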

[12] = Half life in Sprague-Dawley rat at 4 umol/mL/kg, iv; format: ADME, organism-based; conditions: in vivo; how it was run: as §4
[13] = Plasma clearance in Sprague-Dawley rat at 4 umol/mL/kg, iv; format: ADME, organism-based; how it was run: as §4
[14] = Volume of distribution at steady state in Sprague-Dawley rat at 4 umol/mL/kg, iv; format: ADME, organism-based; conditions: in vivo, read-out: Vdss; how it was run: as §4
Cynomolgus monkey [15] = assay: Antibone resorptive activity in cynomolgus monkey assessed as reduction of C-terminal telopeptidase of type 1 collagen degradation at 2 mg/kg/day, po measured after 8 hrs after 7 days of administration by CrossLaps ELISA; format: functional, organism-based; conditions: Macaca fascicularis
How it was run: (§5)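 Cynomolgus monkeys given 2 mg/kg orally once daily for 14 days. CTx measured by CrossLaps ELISA before and 8 h after dosing on day 1 and on days 7 and 14, and at 24 h after the first dose. Vehicle group run in parallel to allow for daily CTx fluctuation. Means and SEM, n = 4, 5; t-test against vehicle control.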

Cynomolgus monkey [16] = assay: Antibone resorptive activity in cynomolgus monkey assessed as reduction of C-terminal telopeptidase of type 1 collagen degradation at 2 mg/kg/day, po measured before 8 hrs after first administration by CrossLaps ELISA; format: functional, organism-based; conditions: Macaca fascicularis; how it was run: as §5
Cynomolgus monkey [17] = assay: Antibone resorptive activity in cynomolgus monkey assessed as reduction of C-terminal telopeptidase of type 1 collagen degradation at 2 mg/kg/day, po measured before 8 hrs after 7 days of administration by CrossLaps ELISA; format: functional, organism-based; conditions: Macaca fascicularis; how it was run: as §5
Cynomolgus monkey [18] = assay: Antibone resorptive activity in cynomolgus monkey assessed as reduction of C-terminal telopeptidase of type 1 collagen degradation at 2 mg/kg/day, po measured after 24 hrs after first administration by CrossLaps ELISA; format: functional, organism-based; conditions: Macaca fascicularis; how it was run: as §5
Cynomolgus monkey [19] = assay: Antibone resorptive activity in cynomolgus monkey assessed as reduction of cathepsin K-mediated C-terminal telopeptidase of type 1 collagen degradation at 2 mg/kg/day, po measured after 8 hrs after 14 days of administration by CrossLaps ELISA; format: functional, organism-based; conditions: Macaca fascicularis; how it was run: as §5
Cynomolgus monkey [20] = assay: Antibone resorptive activity in cynomolgus monkey assessed as reduction of C-terminal telopeptidase of type 1 collagen degradation at 2 mg/kg/day, po measured before 8 hrs after 14 days of administration by CrossLaps ELISA; format: functional, organism-based; conditions: Macaca fascicularis; how it was run: as §5
Cynomolgus monkey [21] = assay: Toxicity in cynomolgus monkey at 2 mg/kg/day, po for 14 days; format: organism-based, Macaca fascicularis; design: route oral; conditions: in vivo, 336 h
Rattus norvegicus [22] = assay: as §3; format: ADME, organism-based; conditions: in vivo; how it was run: as §4

Procathepsin L, sequence (P07711 whole entry): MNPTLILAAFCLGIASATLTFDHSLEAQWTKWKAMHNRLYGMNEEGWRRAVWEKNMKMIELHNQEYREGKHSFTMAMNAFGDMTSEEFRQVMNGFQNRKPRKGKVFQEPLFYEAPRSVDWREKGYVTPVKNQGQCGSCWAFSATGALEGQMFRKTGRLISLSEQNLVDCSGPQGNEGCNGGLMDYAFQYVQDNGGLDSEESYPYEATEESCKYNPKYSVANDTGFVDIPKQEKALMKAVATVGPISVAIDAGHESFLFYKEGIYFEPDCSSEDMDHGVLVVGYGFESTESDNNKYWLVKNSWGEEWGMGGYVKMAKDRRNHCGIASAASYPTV
Cathepsin S, sequence (P25774 whole entry): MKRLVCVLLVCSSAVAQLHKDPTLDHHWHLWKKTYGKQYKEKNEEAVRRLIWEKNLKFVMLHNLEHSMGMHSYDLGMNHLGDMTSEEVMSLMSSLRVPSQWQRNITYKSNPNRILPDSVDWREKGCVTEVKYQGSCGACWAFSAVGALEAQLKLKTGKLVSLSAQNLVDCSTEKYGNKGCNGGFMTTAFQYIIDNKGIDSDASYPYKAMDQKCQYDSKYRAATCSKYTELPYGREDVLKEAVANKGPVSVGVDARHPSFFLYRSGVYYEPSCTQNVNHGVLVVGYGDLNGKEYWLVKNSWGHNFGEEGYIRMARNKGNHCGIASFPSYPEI

| IC50 (Cathepsin S) [µM] | concentration at 25 h [3] [nM] | concentration at 25 h [5] [nM] | Drug uptake [6] | IC50 (Procathepsin L) [µM] | IC50 (Cathepsin K [9]) [µM] | IC50 (Cathepsin K [10]) [µM] | bioavailability [11] [%] | half-life [12] [h] | clearance [13] [mL/min/kg] | Vd [14] [L/kg] | SMILES | Vd [1] [L/kg] | bioavailability [2] [%] | Activity (Rattus norvegicus [4]) [%] | half-life [7] [h] | clearance [8] [mL/min/kg] | also measured |
| --- | --- | --- | --- | --- | --- | --- | --- | --- | --- | --- | --- | --- | --- | --- | --- | --- | --- |
|  | 17600 | 133 | 132 |  | 0.027 |  | 49 | 2.8 | 85 | 17.3 | CCCN1CCC2(CC1)NC(=O)N(Cc1cc3cnc(C#N)nc3n1CC(C)(C)C)C2=O |  |  | 89.9 |  |  |  |
|  | 302 | 64 | 4.7 |  | 0.012 |  | 144 | 1.4 | 35 | 4.3 | CN1C(=O)NC2(CCN(Cc3cc4cnc(C#N)nc4n3CC(C)(C)C)CC2)C1=O |  |  | 6.8 |  |  |  |
| > 1 | 832 | 545 | 1.5 | > 1 |  | < 0.001 | 58 | 1.9 | 45 | 6.7 | CCCN1C(=O)NC2(CCN(Cc3cc4cnc(C#N)nc4n3CC(C)(C)C)CC2)C1=O |  |  | 11.3 |  |  |  |
|  | 33500 | 960 | 34.9 |  | 0.03 |  |  |  |  |  | CC(C)(C)Cn1c(CN2C(=O)CC3(CCNCC3)C2=O)cc2cnc(C#N)nc21 | 97.2 | 98 | 73.2 | 4.7 | 238 | Activity (Cynomolgus monkey [15]): Active; Activity (Cynomolgus monkey [16]): Active; Activity (Cynomolgus monkey [17]): Active; Activity (Cynomolgus monkey [18]): Active; Activity (Cynomolgus monkey [19]): Active; Activity (Cynomolgus monkey [20]): Active; Activity (Cynomolgus monkey [21]): Non-toxic |
| > 1 |  |  |  | > 1 | 0.076 | < 0.001 |  | 3.3 | 245 | 59.2 | CC(C)(C)Cn1c(CN2C(=O)NC3(CCNCC3)C2=O)cc2cnc(C#N)nc21 |  |  |  |  |  | Activity (Rattus norvegicus [22]): Not Active |

The next lines start with the compound.

| SMILES | IC50 (Cathepsin S) [µM] | concentration at 25 h [3] [nM] | concentration at 25 h [5] [nM] | Drug uptake [6] | IC50 (Procathepsin L) [µM] | IC50 (Cathepsin K [9]) [µM] | IC50 (Cathepsin K [10]) [µM] | bioavailability [11] [%] | half-life [12] [h] | clearance [13] [mL/min/kg] | Vd [14] [L/kg] | Vd [1] [L/kg] | bioavailability [2] [%] | Activity (Rattus norvegicus [4]) [%] | half-life [7] [h] | clearance [8] [mL/min/kg] | also measured |
| --- | --- | --- | --- | --- | --- | --- | --- | --- | --- | --- | --- | --- | --- | --- | --- | --- | --- |
| COc1ccc2c(c1)C1(CCNCC1)C(=O)N2Cc1cc2cnc(C#N)nc2n1CC(C)(C)C | > 1 | 45800 | 288 | 159 | > 1 | 0.044 | < 0.001 |  |  |  |  | 73.6 | 29 | 68 | 4.9 | 182 |  |
| CC(C)(C)Cn1c(CN2CCC3(CC2)NC(=O)NC3=O)cc2cnc(C#N)nc21 | > 1 | 381 | 557 | 0.7 | > 1 |  | < 0.001 | 42 | 1.6 | 78.3 | 5.9 |  |  | -7.9 |  |  |  |
| CC(C)(C)Cn1c(CN2C(=O)C3(CCNCC3)c3cc(F)ccc32)cc2cnc(C#N)nc21 |  | 119000 | 1200 | 99 |  | 0.078 |  |  |  |  |  | 78.4 | 36 | 36.2 | 6.6 | 132 |  |
